# Experimental data pooled from the literature.
# Target: TGF-beta receptor type-2 (TGFBR2, Homo sapiens, UniProt P37173)
Structure (SMILES),read-out,mode,technique,tested at,endpoint,result
O=C(Nc1cccnn1)N1CC(C/C=C/c2cncc(Oc3ccc(C(F)(F)F)cn3)n2)C1,cell-free assay,,competition with immobilised ligand,1 µM,remaining binding,100%
O=C(Nc1cnn(-c2csc(C(=O)NC3COC3)c2)c1)Nc1c(F)cccc1Cl,enzyme activity,inhibitor,,5 µM,remaining activity,82.6%
Cc1nc(C2CCN(C(=O)c3ccc(OC(F)(F)F)cc3N)CC2)c2ncc(N3CCN(C)CC3)cc2n1,cell-free assay,,competition with immobilised ligand,1 µM,remaining binding,93%
O=C(Nc1cnn(-c2csc(C(=O)NC3COC3)c2)c1)Nc1ccccc1Cl,enzyme activity,inhibitor,,5 µM,remaining activity,113%
O=C1NC(=O)c2cc(Nc3ccc(F)cc3)c(Nc3ccc(F)cc3)cc21,cell-free assay,,,0.5 µM,remaining signal,85.2%
CNCc1ccccc1-c1csc([C@@H](C)Nc2nc(C)nc3cc(OC)c(OC)cc23)c1,cell-free assay,,competition with immobilised ligand,1 µM,remaining binding,91%
O=C1Nc2ccc(Cl)cc2C1=Cc1cc(Cl)c(O)c(Cl)c1,cell-free assay,,,0.5 µM,remaining signal,94.9%
NS(=O)(=O)c1cc(NC(=O)Cc2ccccc2)ccc1Oc1cccc(Cl)c1,cell-free assay,,competition with immobilised ligand,1 µM,remaining binding,87%
Cc1ccc(Nc2nccc(N(C)c3ccc4c(C)n(C)nc4c3)n2)cc1S(N)(=O)=O,cell-free assay,,,0.5 µM,remaining signal,100%
CC(C)(C)c1nc(-c2cccc(NS(=O)(=O)c3c(F)cccc3F)c2F)c(-c2ccnc(N)n2)s1,enzyme activity,inhibitor,radiometric,1 µM,remaining activity,42%
COc1cc(Cl)c(C(=O)N[C@@H](CN[C@H]2CC[C@@H](N)CC2)Cc2ccc(C#N)cc2)cc1-c1ccc(CN[C@H](C)c2ccc(C)cc2)o1,enzyme activity,inhibitor,,1 µM,remaining activity,94%
N#CCCc1ccc2c(c1)-c1[nH]c3ccc([N+](=O)[O-])cc3c1CC(=O)N2,cell-free assay,,,0.5 µM,remaining signal,10.1%
